According to ChEMBL document CHEMBL4118031, “Halogenated Compounds from Directed Fermentation of Penicillium concentricum, an Endophytic Fungus of the Liverwort Trichocolea tomentella” (J Nat Prod, 2017):

Experiments:
MCF7 = test: Cytotoxicity against human MCF7 cells after 3 days by sulforhodamine B assay; type: functional, cell-based; conditions: MCF7, 72 h
Outline: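 Antiproliferative assay on MCF-7 breast cancer cells following a published protocol, with camptothecin as the positive control.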

HT-29 = test: Cytotoxicity against human HT-29 cells after 3 days by sulforhodamine B assay; type: functional, cell-based; conditions: HT-29, 72 h
Outline: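 Antiproliferative assay on HT-29 colon cancer cells following a protocol from earlier work, with paclitaxel as the positive control.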

Cc1cc(O)cc2oc(=O)c3c(O)cc(O)cc3c12 [ALTERNARIOL]
IC50 (MCF7): > 20 µM
IC50 (HT-29): > 20 µM

COc1cc(O)c2c(=O)c3c(C)cc(O)c(O)c3oc2c1
IC50 (MCF7): > 20 µM
IC50 (HT-29): > 20 µM

Cc1cc(O)cc2oc3cc(Cl)cc(O)c3c(=O)c12
IC50 (MCF7): > 20 µM

O=C1C(CO)=C[C@@H](O)[C@@H](O)[C@H]1Cl
IC50 (MCF7): > 20 µM

O=C1C(CO)=C[C@@H](O)[C@@H](O)[C@H]1Br
IC50 (MCF7): 9.7 µM

COC1=CC(=O)C[C@@H](C)[C@]12Oc1cc(OC)cc(OC)c1C2=O
IC50 (MCF7): > 20 µM
IC50 (HT-29): > 20 µM

CC[C@@]1(O)C(=O)OCc2c1cc1n(c2=O)Cc2cc3ccccc3nc2-1 [CAMPTOTHECIN]
IC50 (MCF7): 0.073 µM

COC1=CC(=O)C[C@@H](C)[C@]12Oc1c(Cl)c(OC)cc(OC)c1C2=O [GRISEOFULVIN]
IC50 (MCF7): 13.9 µM
IC50 (HT-29): > 20 µM

COc1cc(O)c(C(=O)c2c(C)cc(O)cc2OC)c(O)c1Cl
IC50 (MCF7): > 20 µM
IC50 (HT-29): > 20 µM

COc1cc(O)c2c(=O)c3c(C)cc(O)cc3oc2c1
IC50 (MCF7): > 20 µM
IC50 (HT-29): > 20 µM

COC1=CC(=O)C=C(C)[C@]12Oc1cc(OC)cc(OC)c1C2=O
IC50 (MCF7): > 20 µM
IC50 (HT-29): > 20 µM

OCc1cc(O)cc(Cl)c1O
IC50 (MCF7): 14.9 µM

O=C1C(CO)=C[C@@H](O)[C@H]2O[C@@H]12 [EPOXYDON]
IC50 (MCF7): 5.7 µM
IC50 (HT-29): 14.1 µM

OCC(O)c1ccccc1 (racemic)
IC50 (MCF7): > 20 µM
IC50 (HT-29): > 20 µM

O=C1C(CO)=C[C@@H](O)[C@@H](O)[C@@H]1Br
IC50 (MCF7): 9.7 µM

Cc1cc(O)cc2oc3cc(O)cc(O)c3c(=O)c12 [NORLICHEXANTHONE]
IC50 (MCF7): > 20 µM
IC50 (HT-29): > 20 µM

O=C(OCCO)c1ccccc1
IC50 (MCF7): > 20 µM
IC50 (HT-29): > 20 µM

COc1cc(O)c(C(=O)c2c(C)cc(O)cc2OC)c(O)c1
IC50 (MCF7): > 20 µM
IC50 (HT-29): > 20 µM

CC(=O)O[C@H]1C(=O)[C@@]2(C)[C@H]([C@H](OC(=O)c3ccccc3)[C@]3(O)C[C@H](OC(=O)[C@H](O)[C@@H](NC(=O)c4ccccc4)c4ccccc4)C(C)=C1C3(C)C)[C@]1(OC(C)=O)CO[C@@H]1C[C@@H]2O [PACLITAXEL]
IC50 (HT-29): 0.0014 µM

OCc1cc(O)ccc1O [GENTISYL ALCOHOL]
IC50 (MCF7): 17.1 µM
IC50 (HT-29): 6.4 µM

O=C1C(CO)=C[C@@H](O)[C@@H](O)[C@@H]1Cl
IC50 (MCF7): > 20 µM

OCc1cc(O)cc(Br)c1O
IC50 (MCF7): 8.4 µM
